System: MS2 coat protein
Test: apparent Kd, MS2 coat protein; higher = weaker binding; RNA-MaP array; FMN 200 µM where present
How it was run: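 Designs were transcribed by stalled E. coli RNA polymerase on Illumina sequencing-chip clusters. They were titrated with SNAP-549-labelled MS2 coat protein from 0.7 or 1.5 nM, doubling to 3 µM, in 100 mM Tris-HCl pH 7.5, 80 mM KCl, 4 mM MgCl2, BSA, DTT, yeast tRNA and Tween-20, without and then with constant ligand. The apparent Kd is the median of filtered per-cluster fits after normalisation of green signal to red-channel RNA signal and control-cluster median Fmax.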

[1] = designed as: OFF switch for flavin mononucleotide, no ligand
[2] = ligand present: flavin mononucleotide, designed as: OFF switch for flavin mononucleotide
[3] = designed as: ON switch for flavin mononucleotide, no ligand
[4] = ligand present: flavin mononucleotide, designed as: ON switch for flavin mononucleotide

Row | Sequence | apparent Kd [1] [nM] | apparent Kd [2] [nM] | apparent Kd [3] [nM] | apparent Kd [4] [nM]
1 | UAAUUUUGUCAAGGAUAUGUAAUAUAGAUUAGAAAACAUGAGGAUCACCCAUGUAUAUGGUGGGAACAGAAGGUGAAUGGUGUA | 165 | 155 | – | –
2 | UUUUCUUUUGUGAGGAUAUACUUGUUUUUUUUUUUGUAGAAGGCACAUGAGGAUCACCCAUGUACUCUUUCCUG | 19.7 | 22.6 | – | –
3 | AUAGAAGACUAGAAGGAUUUAGUUGUAUAUUGUCGAGGUAUAUAAUUAGGUAGGAUAUGGGACAUGAGGAUCACCCAUGUUUUG | – | – | 28.2 | 15.4
4 | UGCUGUGUCAGAGGAUAUACUACUAUAAUCCAUUGCAAAUAGCGAUGGACAUGAGGAUCACCCAUGUAGAAGGCUGUCACAGCA | 46.6 | 178 | – | –
5 | AAGUAUAGAGGAUAUAGUAGGUACAACAUGAGGAUCACCCAUGUUCUUCAUAACGUAUUUCUAGAAGGCUGAUAAA | 156 | 353 | – | –
6 | UGUUCUAUGUAGAAGGCCCAUAUCUGUACUUAGGGAGGAUAUACAUGAGGAUCACCCAUGUGUAGAGCUGGUGGACUGGACAGC | 20.9 | 32.5 | – | –
7 | CUCGUGUCGGAGGAUAUCCAGCGCGAAAAUAAAGGAGAAGGCCGCACAUGAGGAUCACCCAUGUAACAUGGUCC | 56.2 | 76.4 | – | –
8 | AAUAACAGAGGAUAUACUGUUUUAUGUGUUUAUUAUUUUGAACAUGAGGAUCACCCAUGUAGAAGGCUGAAUAA | 23.9 | 21 | – | –
9 | ACUAUACGAGGAUAUACUGUCAGUACUCAGACAUAAAUAUGACAUGAGGAUCACCCAUGUAGAAGGCGUUUACU | 29 | 39 | – | –
10 | UUUAUGUCAGGAUAUGAUUAGAUCUACUUCGGUAGAUCUAAUCAGAAGGGACAUGAGGAUCACCCAUGUAGUUU | 111 | 226 | – | –
11 | GGGUACAUCGGAGGAUAUCAUGUAAAUACAUGAGGAUCACCCAUGUCGAAGGAGACAUCGGAGAUUGAGAAGGCCGAUGUACCG | – | – | 87.7 | 579
12 | AUCAGCUCGUCAGGAUAUACGUCACUGUGUCAGCAGUGUGGUAAGAUCACAUGAGGAUCACCCAUGUAGAAGGGACGAGCUGAU | 12.9 | 235 | – | –
13 | AGAUUUUUUACAGGAUAUGUUAGUUUACAGUUGAUUGGUUAUUACAUUAUGACAGAAGGGUAGAACAUGAGGAUCACCCAUGUA | – | – | 374 | 174
14 | GUAGCUACAUGAGGAUCACCCAUGUAGGAUAUCGCUAUUGUAAUCAUGUUACAUGAUUACAAUAGCGAGAAGGACGUGUGCUAC | 9.03 | 10.4 | – | –
15 | UGGGAGCGAUAGAAGGCCGGGUUUCACAUGAGGAUCACCCAUGUGCGGGCCCUCUGUUGAAGGCUGGAGGAUAUAUCGUGCGGA | 14.5 | 7.39 | – | –
16 | GUCUUCCUAGGAUAUACAUGAGGAUCACCCAUGUACAGUUUCGUCUAAGGAUACUCGCGUAGAAGGAGGUGGAU | 21.9 | 42.7 | – | –
17 | UCGACCAGCGCCAGUCGAACAUGAGGAUCACCCAUGUACUCCAGAAGGCCGCCCAAGAACGGAGUGGAGGAUAUGGAGGUUCUC | – | – | 37.7 | 33.2
18 | ACCUUACAUGAGGAUCACCCAUGUUAGGAUAUCUCGCUUGCGCUGUCACAGCGCAAGCAGAGAAGGGACGCGGG | 35.2 | 40.9 | – | –
19 | AGAAAACAUGAGGAUCACCCAUGUGAGGAUAUGCAAAUAUAUACGAAAGAUUAUAAAAGCAGAAGGCACAAAAG | 111 | 130 | – | –
20 | GAUUAACAUGAGGAUCACCCAUGUGAGGAUAUGGACUUGCCCACUUAACCAUUAGAGUCUAGAAGGCGCAUCUA | 29.4 | 25.5 | – | –
21 | AUUAUUGACAUAGGAUAUUGUUACAUGAGGAUCACCCAUGUUAUUUGGGAACUAGGAAUAUUUUACAAGAAGGAUGUUGUUACA | – | – | 101 | 81.3
22 | UGAUACUAGGGAGGAUAUGGGAAGAUACAUGAGGAUCACCCAUGUUUAAGAAUGCCGAGAGGCAACUAGAAGGCCCUAGUACCU | – | – | 538 | 21.3
23 | UUGGACGUUGUAGGAUAUGUAGGAUAUUCCUACAUGAGGAUCACCCAUGUUGACAUGGAAGAAGGACAGAAGGACGAUGUCCAU | – | – | 277 | 5.32
24 | AAAAUCUAUUGAGGAUAUUCAUACACUACAUACGAAGAAGGCAAACAAUCAUGAGGACAUGAGGAUCACCCAUGUUGUGACCAU | – | – | 24 | 15.5

Row | Sequence | apparent Kd [1] [nM] | apparent Kd [2] [nM] | apparent Kd [3] [nM] | apparent Kd [4] [nM]
25 | AUGCAGGGCGAGAAGGAGCGACAUGAGGAUCACCCAUGUAUCUUCAACUCGCUAGGAUAUCGGGUUGUAUUGAAAAUUAUUGAA | 4.86 | 5.5 | – | –
26 | GCCUAACAUGAGGAUCACCCAUGUAGUGGGUUGUUAGGAUAUGGGCGGCGUAACGCUGCACCAGAAGGAAUAGAAG | – | – | 865 | 504
27 | UUAAUGUGAGGAUAUCAGGUGUGCUAGAGUACUGGUACAUCUGAGAAGGCACAUGAGGAUCACCCAUGUUCUUC | 36.9 | 110 | – | –
28 | GGGCCCGAGGUGAGGAUAUUGUGCAUGGCGAGUGACAAGAAGGUACAUGAGGAUCACCCAUGUGAUACCGACCU | 451 | 371 | – | –
29 | GUGCGGUAGGAGAAGGACGGAGGGUUCUUUUCAUACAUGAGGAUCACCCAUGUAGGAUAUCCUACCUCACGCGGCCUACUACAG | 8.11 | 11.4 | – | –
30 | CUGGUUGUCGAGGAUAUGCACCGGCUCGCUGACGCAGAAGGCGACACAUGAGGAUCACCCAUGUCGGUUCGCGA | 15.6 | 31.3 | – | –
31 | CUUUGACAUGAGGAUCACCCAUGUGAGGAUAUGAUGCGAUCGUCGAAAGACGAUAGCAUCAGAAGGCACAUAUG | 85.7 | 238 | – | –
32 | AGGGCGAAAUGGCUCUAUGAGAUGAGAAGGGUAGGAGGGUGGAAGUACAUGAGGAUCACCCAUGUACAGGAUAUCAUGCCGAUU | 6.42 | 6.4 | – | –
33 | GGACCACAUCAGGAUAUGACUAGCCUCGGCUAGUCAGAAGGGAUGACAUGAGGAUCACCCAUGUGAUCAGGUCC | 67.9 | 110 | – | –
34 | UUCAUUAACAUGAGGAUCACCCAUGUUGGCCAGUCUCACACCAGAAGGCACGUUGAGCACAACAGUGAGGAUAUGGGUGACAUA | – | – | 286 | 52.9
35 | AUAUAGGCCCAGAAGGUGCCAGCGAGAGCUGCACAUGAGGAUCACCCAUGUUGUCGGUGACGACGCAAGGAUAUGGGCCUAUAU | – | – | 24.8 | 7.13
36 | ACAUGAUAUGUAGGAUAUCACAACAUGAGUUUUAUUAUUGUUAUUUAUGAUUGAGAAGGACAUUUACAUGAGGAUCACCCAUGU | 17.8 | 12.3 | – | –
37 | GCAUGGUAUGAGAAGGCAUAUUUAAUCUAACAUCAUGUUUACAUGAGGAUCACCCAUGUUACCAAUGAGGAUAUCAUACCGUGC | 9.67 | 9.8 | – | –
38 | GGGAUGCUAGGAUAUACAUCGGGCUCCAGGAUGUUCCGGGAACAUGAGGAUCACCCAUGUAGAAGGAGCGUAUG | 80.4 | 50.6 | – | –
39 | AAGAUGCCUCCUGCUGGUGGGAGACAUGAGGAUCACCCAUGUCAGGAUAUCGGUUAAAGAGGACACGAGAAGGGACAGGAGUAC | 8.19 | 9.23 | – | –
40 | CGCUGGUGACAGCAUCCAUCAAAACAUGAGGAUCACCCAUGUAGAAGGCUGUACGGUUACCGUACAGAGGAUAUACAAUGAUGG | 7.56 | 9.75 | – | –
41 | GGAUAGGACAGAGGAUAUGCCGAUAGGAUCUACUAUCGAAGAAUCCUCACAUGAGGAUCACCCAUGUAGAAGGCUGUCCUAUCG | 23.8 | 131 | – | –
42 | GUUAUAAAGGUAGGAUAUUGUAUUAUAAUUAAAUAAGAAGGAUCUCACAUGAGGAUCACCCAUGUAAGAGGAUCACCCAUGUAU | 9.63 | 8.14 | – | –
43 | ACGCGUUGGGAGAAGGUACUUUAAUUAGGUUACACAUGAGGAUCACCCAUGUAAGGAUAUCCCAUCGUGUAAUAUUAUACAGCA | 8.06 | 7.39 | – | –
44 | AUAAUGUGAGGAUAUACAUGAGGAUCACCCAUGUAAUUAAAUCGGAGAGCCACAAUUCGUAGAAGGUACAUUUA | 22 | 27.7 | – | –
45 | CGCUAAGAUGGGUCUAAUGGAGCAUAGGAUAUGCUUGUACAUGAGGAUCACCCAUGUAAUAUUGUGCAGAAGGGUGCAUUUGCG | – | – | 127 | 61.7
46 | AGUGUCAUCGAGAAGGCCUUAGGAACAUGAGGAUCACCCAUGUAACAUGGGAGGAUAUCGAUGAUACAGCUACGUUUCGUAGCA | – | – | 6.51 | 4.85
47 | UUAUAUAGUGUGAGGAUAUGCUGGUCCUUGGAUCAGCAGAAGGCACAUGAGGAUCACCCAUGUAGUUAAAUUUA | 34.4 | 134 | – | –
48 | GAGCGAAAGCUCAAUGUCGAUAGCAGAAGGACAUCCUUCAACAUGAAAACAUGAGGAUCACCCAUGUAGGAUAUGCUAUCGACU | 5.32 | 5.84 | – | –

From the EternaBench riboswitch data
